According to ChEMBL document CHEMBL1127627, “Synthesis and antitumor activity of a new class of pyrazolo[4,3-e]pyrrolo[1,2-a][1,4]diazepinone analogues of pyrrolo[1,4][2,1-c]benzodiazepines” (J Med Chem, 1994):
“And” between values parts separate entries of the source, which are not always exact repeats. Equal values may be shown once.

Experiments:
LoVo [1] = experiment: Tested in vitro for inhibition after 144 hr against human colon carcinoma LoVo/DX cell line resistant to Doxorubicin (DX); type: functional, cell-based
In short: (§1)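 LoVo human colon carcinoma cells and their doxorubicin-resistant LoVo/DX subline were used in growth-inhibition studies. IC50 is the concentration inhibiting growth by 50% after 144 h exposure to compound, reported as the mean of repeated experiments ± standard deviation.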

[2] = Resistance index as the ratio of IC50 against LoVo/Dx to that of LoVo; type: functional
In short: (§2)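 Resistance index taken as IC50 in doxorubicin-resistant LoVo/DX human colon carcinoma cells over IC50 in parental LoVo cells. Each IC50 is the concentration giving 50% growth inhibition after 144 h exposure.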

L1210 [3] = experiment: Tested in vitro for inhibition after 48 hr exposure against murine leukemia cell line L1210; type: functional, cell-based; conditions: Mus musculus, L1210, 48 h
In short: (§3)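 L1210 murine leukemia cells and their melphalan-resistant L1210/L-PAM subline were used in growth-inhibition studies. IC50 is the concentration inhibiting growth by 50% after 48 h exposure, given as the mean of repeated experiments ± standard deviation.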

LoVo [4] = experiment: Tested in vitro for inhibition after 144 hr exposure against human colon carcinoma LoVo cell line; type: functional, cell-based; in short: as §1
[5] = Resistance index as the ratio of IC50 against L1210/L-PAM to that of L1210 cell lines.; type: functional
In short: (§4)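 Resistance index computed as IC50 in melphalan-resistant L1210/L-PAM murine leukemia cells divided by IC50 in parental L1210 cells. Each IC50 is the concentration inhibiting growth by 50% after 48 h exposure, from growth-inhibition studies.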

L1210 [6] = experiment: tested in vitro for inhibition after 48 hr exposure against murine leukemia cell line L1210/L-PAM resistant to melphalan (L-PAM by experiment 1.; type: functional, cell-based; conditions: Mus musculus, L1210, 48 h; in short: as §3
L1210 [7] = experiment: Tested in vitro for inhibition after 48 hr exposure against murine leukemia cell line L1210 by experiment 1; type: functional, cell-based; conditions: Mus musculus, L1210, 48 h; in short: as §3
L1210 [8] = experiment: Tested in vitro for inhibition after 48 hr exposure against murine leukemia cell line L1210 by experiment 2; type: functional, cell-based; conditions: Mus musculus, L1210, 48 h; in short: as §3
L1210 [9] = experiment: tested in vitro for inhibition after 48 hr exposure against murine leukemia cell line L1210/L-PAM resistant to melphalan (L-PAM by experiment 2.; type: functional, cell-based; conditions: Mus musculus, L1210, 48 h; in short: as §3
L1210 [10] = experiment: Tested in vitro for inhibition after 48 hr exposure against murine leukemia cell line L1210/L-PAM resistant to melphalan (L-PAM) by experiment 1.; type: functional, cell-based; conditions: Mus musculus, L1210, 48 h; in short: as §3
L1210 [11] = experiment: Tested in vitro for inhibition after 48 hr exposure against murine leukemia cell line L1210/L-PAM resistant to melphalan (L-PAM) by experiment 2.; type: functional, cell-based; conditions: Mus musculus, L1210, 48 h; in short: as §3
[12] = Resistance index as the ratio of IC50 against LoVo/Dx to that of LoVo.; type: functional; in short: as §2
L1210 [13] = experiment: Tested in vitro for inhibition after 48 hr exposure against murine leukemia cell line L1210/L-PAM resistant to melphalan (L-PAM); type: functional, cell-based; conditions: Mus musculus, L1210, 48 h; in short: as §3
[14] = Resistance index as the ratio of IC50 against L1210/L-PAM to that of L1210 cell lines; type: functional
L1210 [15] = experiment: Tested in vitro for inhibition after 48 hr exposure against murine leukemia cell line L1210/L-PAM resistant to melphalan (L-PAM)by experiment 2.; type: functional, cell-based; conditions: Mus musculus, L1210, 48 h; in short: as §3
L1210 [16] = experiment: Tested in vitro for inhibition after 48 hr exposure against murine leukemia cell line L1210/L-PAM resistant to melphalan (L-PAM)by experiment 1.; type: functional, cell-based; conditions: Mus musculus, L1210, 48 h; in short: as §3
L1210 [17] = experiment: Tested in vitro for inhibition after 48 hr exposure against murine leukemia cell line L1210/L-PAM resistant to melphalan (L-PAM) by experiment 2; type: functional, cell-based; conditions: Mus musculus, L1210, 48 h; in short: as §3
[18] = Resistance index as the ratio of IC50 against L1210/L-PAM to that of L1210 cell lines in experiment 2.; type: functional; in short: as §4
[19] = Resistance index as the ratio of IC50 against LoVo/Dx to that of LoVo in experiment 1; type: functional; in short: as §2
L1210 [20] = experiment: Tested in vitro for inhibition after 48 hr exposure against murine leukemia cell line L1210/L-PAM resistant to melphalan (L-PAM) by experiment 1; type: functional, cell-based; conditions: Mus musculus, L1210, 48 h; in short: as §3

SMILES	IC50 (LoVo [1])	RI [2]	IC50 (L1210 [3])	IC50 (LoVo [4])	IC50 (L1210 [7])	IC50 (L1210 [8])	also measured
Cc1nn(Cc2ccccc2)c2c1N=C[C@@H]1CCCN1C2=O	38 µM	0.8	20 µM	46 µM			
COC(=O)c1c2c(nn1C)C(=O)N1CCC[C@H]1C=N2	> 162 µM			> 162 µM	31 µM	41 µM	RI [5]: 2.2 and 1.5; IC50 (L1210 [6]): 69 µM; IC50 (L1210 [9]): 62 µM
Cc1nn(C)c2c1N=C[C@@H]1CCCN1C2=O	39 µM	0.9	22 µM	42 µM			
Cc1c2c(nn1Cc1ccc(Cl)cc1)C(=O)N1CCC[C@H]1C=N2	11 µM			37 µM	0.5 µM	0.8 µM	RI [5]: 2.8 and 3.1; IC50 (L1210 [10]): 0.16 µM; IC50 (L1210 [11]): 0.27 µM; RI [12]: 0.3
Cc1ccc(Cn2nc3c(c2C)N=C[C@@H]2CCCN2C3=O)cc1C	6 µM			40 µM	4 µM	5 µM	IC50 (L1210 [10]): 8 µM; IC50 (L1210 [11]): 4 µM; RI [12]: 0.2
COc1cc2c(cc1O)N=C[C@@H]1CCCN1C2=O			0.38 µM				
N[C@@H](Cc1ccc(N(CCCl)CCCl)cc1)C(=O)O	4.9 µM	1.18	15.3 µM	4.09 µM			IC50 (L1210 [13]): 47 µM; RI [14]: 3.1
Cc1c2c(nn1C)C(=O)N1CCC[C@H]1C=N2	32 µM	1.2	8 µM	27 µM			
Cc1c2c(nn1Cc1ccccc1)C(=O)N1CCC[C@H]1C=N2	25 µM	0.5	3 µM	54 µM			
C/C=C1/CC2C(OC)Nc3cc(OC)c(OC)cc3C(=O)N2C1 (stereo not drawn)	0.004 µM	0.5	0.012 µM	0.009 µM			IC50 (L1210 [13]): 0.015 µM; RI [14]: 1.4
CC(C)c1c2c(nn1Cc1ccccc1)C(=O)N1CCC[C@H]1C=N2	8 µM	0.2	12 µM	30 µM			IC50 (L1210 [13]): 11 µM; RI [14]: 0.97
COc1cccc2c1C(=O)c1c(O)c3c(c(O)c1C2=O)C[C@@](O)(C(=O)CO)C[C@@H]3O[C@H]1C[C@H](N)[C@H](O)[C@H](C)O1 [DOXORUBICIN]	7.6 µM	133	0.05 µM	0.057 µM			IC50 (L1210 [13]): 0.06 µM
CCn1nc(C)c2c1C(=O)N1CCC[C@H]1C=N2	> 215 µM			> 215 µM	40 µM	69 µM	RI [5]: 2.5; IC50 (L1210 [10]): 101 µM; IC50 (L1210 [11]): 125 µM
COC(=O)c1nn(C)c2c1N=C[C@@H]1CCCN1C2=O	60 µM	1.12	27 µM	54 µM			
COc1ccc(Cn2nc3c(c2C)N=C[C@@H]2CCCN2C3=O)cc1	32 µM			48.4 µM	19 µM	11 µM	IC50 (L1210 [15]): 6 µM; RI [12]: 0.7; IC50 (L1210 [16]): 3 µM
CCn1nc2c(c1C)N=C[C@@H]1CCCN1C2=O	6 µM			15 µM	7 µM	6 µM	IC50 (L1210 [17]): 13 µM; RI [18]: 0.9 and 2; RI [19]: 0.4; IC50 (L1210 [20]): 6 µM
